Compounds with a hit are over-represented: about 2% of the library has one in this group of screens.
MT1-MMP act inh: blocks activation of human MT1-MMP; 360,000 tested, 0.061% active; HT1080 RFP-PRO-GFP cells, GFP/RFP ratio fluorescence, overnight; percent of plate control window, DMSO zero; P50281; GFP/RFP ratio change, % at 20 µM;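 active = GFP/RFP ratio change of at least 30% with cell ATP level not reduced by more than half and red fluorescence within 50% of control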
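Compound: 20 µM single dose, 1% DMSO / System: HT1080 RFP-PRO-GFP cells / Controls: DMSO and RFP-L50D-GFP cell wells / Read-out basis: GFP/RFP fluorescence ratio / Schedule: overnight compound exposure at 37 °C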
DAGLB inhibitor: diacylglycerol lipase beta (human) inhibition; Q8NCG7; HEK293T DAGLB membrane lysate, EnzChek fluorogenic substrate; inhibition, % at 5.17 µM; 340,000 tested, 0.059% active; AID 504411; in the data active = inhibition above about 34%
VLA-4 inh: inhibition in a human VLA-4 binding assay | VLA-4 expressing cells, ligand binding flow cytometry | inhibition, % (about 7 µM as worked out from the volumes in the protocol) | 330,000 tested, 0.2% active | AID 2557; in the data active = inhibition above about 50%
ABCB6 inh MLPCN: inhibitors of human ABC transporter ABCB6; K562-ABCB6 porphyrin accumulation, flow cytometry, 1 h; stronger effect = lower value; fluorescence ratio to DMSO, % at 10 µM; 360,000 tested, 0.19% active; AID 602162;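 active = fluorescence ratio to DMSO below 75%, the collection mean minus 3 SD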;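 also: signal is porphyrin accumulated inside mitochondria; lower ratio means ABCB6 inhibition with less porphyrin fluorescence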
Target sequence (Q9NP58 whole entry, looked up): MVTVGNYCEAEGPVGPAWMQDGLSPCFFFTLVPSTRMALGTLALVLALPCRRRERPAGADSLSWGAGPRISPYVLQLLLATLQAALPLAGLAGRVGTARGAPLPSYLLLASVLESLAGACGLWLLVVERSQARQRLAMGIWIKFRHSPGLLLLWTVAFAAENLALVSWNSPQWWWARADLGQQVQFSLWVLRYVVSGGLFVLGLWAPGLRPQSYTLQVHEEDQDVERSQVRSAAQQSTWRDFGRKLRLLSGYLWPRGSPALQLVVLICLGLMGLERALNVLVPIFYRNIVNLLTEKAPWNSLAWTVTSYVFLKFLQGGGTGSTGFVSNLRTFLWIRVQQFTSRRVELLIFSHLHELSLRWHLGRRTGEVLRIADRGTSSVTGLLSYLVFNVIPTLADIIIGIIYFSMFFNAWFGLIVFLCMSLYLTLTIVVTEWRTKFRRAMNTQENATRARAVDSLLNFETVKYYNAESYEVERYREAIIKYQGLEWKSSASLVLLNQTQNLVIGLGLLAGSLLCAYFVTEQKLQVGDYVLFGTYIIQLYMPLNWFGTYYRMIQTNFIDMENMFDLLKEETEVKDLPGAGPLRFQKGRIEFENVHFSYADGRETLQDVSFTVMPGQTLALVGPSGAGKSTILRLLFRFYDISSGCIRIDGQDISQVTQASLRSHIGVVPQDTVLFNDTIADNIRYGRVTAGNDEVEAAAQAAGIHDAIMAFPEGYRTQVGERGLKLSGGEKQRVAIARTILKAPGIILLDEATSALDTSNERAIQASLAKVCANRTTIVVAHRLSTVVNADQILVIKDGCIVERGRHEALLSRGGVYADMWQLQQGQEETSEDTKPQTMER
Exocytosis inh: blocks lytic granule exocytosis; TALL-104 LAMP-1 surface exposure, flow cytometry; cells stimulated with thapsigargin and PMA; inhibition, % at 10 µM; 360,000 tested, 0.66% active;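 active = inhibition above about 55%, limit read from the data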
FGF22 binding: FGF22 (human) thermal shift binding. Q9HCT0. recombinant FGF22 thermal shift, SYPRO orange fluorescence; percent of sucrose octasulfate shift, DMSO zero. activity (Tm shift, normalised), % at 9.99 µM. 340,000 tested, 1.5% active. AID 651658;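 active = mean Tm shift, scaled 0 neutral to 100 positive control, at about 1.3% or above, every replicate too, limit read from the data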
A number is an active result; n = inactive; x = no result shown.

SMILES	MT1-MMP act inh	DAGLB inhibitor	VLA-4 inh	ABCB6 inh MLPCN	Exocytosis inh	FGF22 binding
CCCCNc1ccc(C(F)(F)F)cc1S(=O)(=O)NCCc1ccc(F)cc1	n	n	x	n	n	20.5
O=C1CS(=O)(=O)C(c2ccccc2)N1c1ccc(Cl)cc1 (centres undefined)	x	x	x	x	x	n
CO[C@H]1CN(C)C(=O)c2ccc(NC(=O)c3ccno3)cc2OC[C@H](C)NC[C@@H]1C	x	x	x	x	x	n
CCOc1cc(/C=C2\SC(=N)N(c3nonc3N)C2=O)ccc1OCCN1CCOCC1	n	n	n	n	n	1.5
Cc1ccc(C(=O)N2c3ccccc3Sc3ccccc32)cc1	n	x	x	n	n	n
O=C(COC(=O)c1ccc(Cl)nc1)c1ccc2c(c1)OCCO2	n	n	n	n	n	43.4
CC(=O)Nc1ccc2c(c1)C(=O)N(C)[C@@H]1CC[C@H](CC(=O)NCc3ccccc3Cl)O[C@@H]1CO2	x	x	x	x	x	n
C/C(=N\S(=O)(=O)c1ccc(C)cc1)NC(=S)Nc1ccccc1	n	n	n	n	n	44
CCOC(=O)C1(CCOc2ccccc2)CCN(Cc2ccc(OCCO)cc2)CC1	n	n	n	n	n	n
CC(=O)Nc1ccc(/C=N/NC(=O)CNC(=O)c2ccccc2)cc1	n	n	n	n	n	43
C[C@@H]1CN([C@H](C)CO)C(=O)c2cccc(NC(=O)C3CC3)c2O[C@@H]1CN(C)Cc1ccncc1	x	x	x	x	x	n
NC(=O)c1cc(NC(=O)c2cc(Br)c(Br)s2)cc(C(N)=O)c1	n	n	n	n	n	43
O=C(Nc1ccc2nn(-c3ccc(F)cc3)nc2c1)c1cccnc1	n	n	n	n	n	43.5
CN1CCN(C(=O)C[C@H]2C[C@@H]3c4cc(NC(=O)Cc5ccncc5)ccc4O[C@@H]3[C@H](CO)O2)CC1	x	x	x	x	x	n
C[C@@H]1CN([C@H](C)CO)C(=O)c2cc(NC(=O)C3CCCCC3)ccc2O[C@@H](C)CCCCO[C@@H]1CN(C)C(=O)c1ccccc1	x	x	x	x	x	n
COc1ccc(-c2nc(=S)[nH][nH]2)cc1	n	n	n	n	56	x
COCCNC(=O)C1CCCN(S(=O)(=O)c2c(C)noc2/C=C/c2cccs2)C1 (centres undefined)	n	n	n	n	n	n
CN(C)CCCNC(=O)[C@H]1[C@H](CO)[C@H]2Cn3c(ccc(-c4ccc(F)cc4)c3=O)[C@@H]1N2C	x	x	x	x	x	n
CN(c1ccc(-c2csc(NC(=O)CCCc3nc4ccccc4c(=O)[nH]3)n2)cc1)S(C)(=O)=O	n	n	x	n	n	44
COc1cccc(C(=O)c2c[nH]c(C(=O)NCCCN3CCOCC3)c2)c1	n	n	n	n	n	43
N#C/C(=C/c1ccccc1)C(=O)NCc1ccccc1	n	n	n	n	n	43.5
CC(=O)c1ccc(N2CCN(C(=O)CCCn3c(=O)[nH]c4ccccc4c3=O)CC2)cc1	n	n	n	n	n	43
CCCC1(C(=O)OCC)NC(c2ccc(O)cc2)C2C(=O)N(c3ccc4c(c3)OCCO4)C(=O)C21 (centres undefined)	n	n	n	n	n	n
CCCCC(=O)N1CCCC(c2nc(-c3cccc(OC)c3)no2)C1 (centres undefined)	n	n	n	n	n	43
C[C@H](CO)N1C[C@H](C)[C@H](CN(C)Cc2ccc3c(c2)OCO3)Oc2ccc(NS(C)(=O)=O)cc2C1=O	x	x	x	x	x	n
SMILES	MT1-MMP act inh	DAGLB inhibitor	VLA-4 inh	ABCB6 inh MLPCN	Exocytosis inh	FGF22 binding
C=CCNC(=O)Nc1ccc(Cl)cn1	n	n	n	n	n	43
Cc1[nH][nH]c(=O)c1C=NCc1ccc(Cl)cc1	n	n	n	n	n	43
Cn1cccc1-c1cc(C(=O)N/N=C/C=C/c2ccccc2)[nH]n1	n	n	n	n	n	1.7
C=CC[C@@H](CC(=O)N(CCO)Cc1ccccc1)C(=O)N[C@@H](C)COC(=O)[C@@H](CC=C)CC(=O)OC(C)(C)C	n	n	n	n	64	n
CC1CCCN(CCC(=O)c2ccc(Br)cc2)C1 (centres undefined)	n	n	n	n	n	x
COc1ccc(NC(=O)CNC(=O)Cn2c(C)cc3ccccc3c2=O)c(OC)c1	n	n	n	n	n	43
COc1ccc(/C=C/c2nc(-c3ccccc3O)n[nH]2)cc1OC	n	n	n	n	65	x
O=C(CN1C(=O)C(=O)c2ccccc21)c1ccccc1	n	n	n	n	n	n

From PubChem
